# Test results taken from ChEMBL document CHEMBL2311473, “Characterization of antimicrobial, cytotoxic, and antiendotoxin properties of short peptides with different hydrophobic amino acids at "a" and "d" positions of a heptad repeat sequence” (J Med Chem, 2013).
# Activity calls are given as the source filed them. The calls are words filed in the database; no cut-off is given here.
# What was measured:
# [1] = tested on: Lipopolysaccharide (LPS); experiment: Binding affinity to LPS assessed as inhibition of LPS-induced LAL enzyme activation at 18 uM after 30 mins by spectrophotometric analysis
# Outline: (§1)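 Chromogenic limulus amoebocyte lysate endotoxin kit. Peptide binding to LPS estimated from inhibition of LPS-induced LAL enzyme activation, i.e. reduced substrate colour, and reported as percentage LPS binding.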
# [2] = tested on: Lipopolysaccharide (LPS); experiment: Binding affinity to LPS assessed as inhibition of LPS-induced LAL enzyme activation at 9 uM after 30 mins by spectrophotometric analysis; outline: as §1
# [3] = tested on: Lipopolysaccharide (LPS); experiment: Binding affinity to LPS assessed as inhibition of LPS-induced LAL enzyme activation at 4.5 uM after 30 mins by spectrophotometric analysis; outline: as §1
# [4] = tested on: Lipopolysaccharide (LPS); experiment: Binding affinity to FITC-tagged LPS assessed as induction of disintegration up to 40 uM by […]; settings: in the assay text read “fluorescence dequenching” for “circular dichroism”
# Outline: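 FITC-LPS (0.5 μg/mL) titrated with increasing peptide concentrations. Disaggregation read as dequenching, i.e. rise in FITC fluorescence, monitored after each addition until emission reached equilibrium.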
# [5] = tested on: Lipopolysaccharide (LPS); experiment: Binding affinity to LPS assessed as increase in helical structure at 36 uM by circular dichroism analysis
# Outline: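 CD spectra of peptides (36 μM) recorded alone and with LPS at 3.8 and 6.25 μM.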
# [6] = tested on: RAW264.7; experiment: Antiinflammatory activity in mouse RAW264.7 cells assessed as inhibition of LPS-induced IL6 secretion at 1.5 to 4.5 uM after 12 hrs by ELISA; assay type: functional, cell-based
# Outline: (§2)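 RAW 264.7 cells treated with LPS alone or LPS plus peptide. TNF-α and IL-6 measured by ELISA in culture supernatant and expressed as percentage inhibition of LPS-induced secretion. Mean of three independent experiments, SD shown.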
# [7] = tested on: RAW264.7; experiment: Antiinflammatory activity in mouse RAW264.7 cells assessed as downregulation of LPS-induced iNOS2 expression at 4.5 uM after 24 hrs by Western blotting analysis; assay type: functional, cell-based
# Outline: (§3)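 RAW 264.7 cells (~2 × 10^5) stimulated with LPS 1 μg/mL plus peptide 4.5 μM for 24 h. Cells washed in ice-cold PBS and lysed in Laemmli buffer. SDS-PAGE (8% gel iNOS-2, 12% TNF-α), nitrocellulose transfer, alkaline phosphatase secondary with NBT/BCIP. Band densities normalized to β-actin. LPS-only and untreated cells served as controls.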
# [8] = tested on: RAW264.7; experiment: Antiinflammatory activity in mouse RAW264.7 cells assessed as downregulation of LPS-induced TNFalpha expression at 4.5 uM after 24 hrs by Western blotting analysis; assay type: functional, cell-based; outline: as §3
# [9] = tested on: RAW264.7; experiment: Antiinflammatory activity in mouse RAW264.7 cells assessed as inhibition of LPS-induced NO production at 6 uM by Griess method; assay type: functional; design: scale not given: the % may be the effect or the level left
# Outline: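 RAW 264.7 cells plated at 5 × 10^5/well and exposed to LPS (E. coli 0111:B4, 1 μg/mL) together with peptide at varying doses. Cells with and without LPS served as maximum and basal NO controls. Nitrite in the supernatant measured by Griess reagent at 548 nm against a sodium nitrite standard curve, and percent inhibition of NO calculated.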
# [10] = Binding affinity to PE/PG lipid vesicles assessed as decrease in decrease in acrylamide-induced tryptophan fluorescence quenching at 1 uM; assay type: physicochemical
# Outline: (§4)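 Acrylamide quencher added in aliquots from 3.0 M stock to peptide with PC/Chol (8:1) or PE/PG (7:3) SUVs, peptide/lipid 1:100. Trp excited at 295 nm. Values corrected for dilution and vesicle-blank scatter, then fitted to Stern–Volmer F0/F = 1 + KSV[Q].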
# [11] = Binding affinity to PC/Chol lipid vesicles assessed as decrease in acrylamide-induced tryptophan fluorescence quenching at 1 uM; assay type: physicochemical; outline: as §4
# [12] = Binding affinity to PC/Chol lipid vesicles assessed as induction of large blue shift at 1 uM by fluorescence assay; assay type: physicochemical
# [13] = Binding affinity to PE/PG lipid vesicles assessed as induction of large blue shift at 1 uM by fluorescence assay; assay type: physicochemical
# [14] = Induction of dissipation of diffusion potential in PC/Chol lipid vesicles by fluorescence assay; assay type: physicochemical
# Outline: (§5)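 SUVs of PC/Chol (8:1 w/w) or PE/PG (7:3 w/w) treated with peptide. Dissipation of diffusion potential taken as percentage fluorescence recovery ~5 min after peptide addition, with valinomycin used for reference levels. Plotted against peptide/lipid molar ratio.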
# [15] = Induction of dissipation of diffusion potential in PE/PG lipid vesicles by fluorescence assay; assay type: physicochemical; outline: as §5
# [16] = tested on: Staphylococcus aureus; experiment: Bactericidal activity against Staphylococcus aureus ATCC 9144 assessed as induction of membrane depolarization at up to 7 uM by DiSC3(5) staining-based fluorescence assay; assay type: functional, organism-based
# Outline: (§6)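 Membrane potential dye diS-C3-5 preincubated 1 h with hRBC or S. aureus suspensions; I0 is steady-state fluorescence after this incubation. Peptide then added at varying concentrations. Depolarization expressed as percentage fluorescence recovery (Ft) versus peptide concentration.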
# [17] = Cytotoxicity against human RBC assessed as induction of membrane depolarization at up to 16 uM by DiSC3(5) staining-based fluorescence assay; assay type: cell-based; settings: erythrocyte; outline: as §6
# [18] = tested on: Escherichia coli; experiment: Bactericidal activity against Escherichia coli ATCC 10536 assessed as induction of membrane damage at 5 uM after 30 mins by propidium iodide staining-based flow cytometric analysis; assay type: functional, organism-based
# Outline: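 Mid-log E. coli incubated with peptide (~5.0 μM) 30 min at 37 °C with shaking. Cells washed twice in PBS, stained with propidium iodide 30 min at 4 °C, washed and resuspended. 10000 events per sample by flow cytometry, compared with peptide-free control.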
# [19] = Cytotoxicity against human RBC assessed as induction of membrane damage at 25 uM after 5 mins by annexin V-FITC staining-based FACS flow cytometric analysis; assay type: cell-based; settings: erythrocyte
# Outline: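 hRBCs (~3.0 × 10^7 cells/mL) treated with peptide (~25.0 μM) for 5 min at room temperature. Stained with FITC-annexin V and analysed by flow cytometry, 10000 events, compared with untreated control.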
# [20] = tested on: Escherichia coli; experiment: Drug uptake in Escherichia coli ATCC 10536 assessed as membrane localization at 3 uM after 30 mins by confocal microscopic analysis; assay type: ADME, organism-based; settings: in vivo, 0.5 h
# Outline: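 E. coli (~10^6 CFU/mL) in LB incubated with fluorescent-labeled peptide (~3.0 μM) for half an hour. Cells centrifuged, washed and imaged by confocal microscopy (DIC and fluorescence).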
# [21] = tested on: Aspergillus fumigatus; experiment: Antifungal activity against Aspergillus fumigatus after 72 hrs by NCCLS microbroth dilution method; assay type: functional
# Outline: (§7)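 Microbroth dilution in MOPS-buffered RPMI 1640 following NCCLS guidelines. Inoculum 1−5 × 10^3 cells/mL, peptide range 50−0.36 (mass/mL). Plates held in a moist chamber at 35 °C and A492 read after 48 h (Candida spp.), 72 h (A. fumigatus, S. schenckii, C. neoformans) or 96 h (T. mentagrophytes). MIC taken as 90% growth inhibition versus growth control.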
# [22] = tested on: Trichophyton mentagrophytes; experiment: Antifungal activity against Trichophyton mentagrophytes after 96 hrs by NCCLS microbroth dilution method; assay type: functional; outline: as §7
# [23] = tested on: Sporothrix schenckii; experiment: Antifungal activity against Sporothrix schenckii after 72 hrs by NCCLS microbroth dilution method; assay type: functional; outline: as §7
# [24] = tested on: Candida parapsilosis; experiment: Antifungal activity against Candida parapsilosis ATCC 22019 after 48 hrs by NCCLS microbroth dilution method; assay type: functional; settings: Lodderomyces parapsilosis, ATCC 22019, 48 h; outline: as §7
# [25] = tested on: Cryptococcus neoformans; experiment: Antifungal activity against Cryptococcus neoformans after 72 hrs by NCCLS microbroth dilution method; assay type: functional; outline: as §7
# [26] = tested on: Candida albicans; experiment: Antifungal activity against Candida albicans after 48 hrs by NCCLS microbroth dilution method; assay type: functional; outline: as §7
# [27] = tested on: Klebsiella pneumoniae; experiment: Antibacterial activity against Klebsiella pneumoniae ATCC 27736 after 18 hrs by broth dilution method; assay type: functional; settings: ATCC 27736, 18 h
# Outline: (§8)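 Bacteria grown aerobically at 37 °C in Mueller-Hinton broth to mid-log phase (OD600), diluted to ~10^6 cfu/mL, then mixed 1:1 with 2-fold serial peptide dilutions in water. Incubation ~18 h at 37 °C before MIC read-out (μM).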
# [28] = tested on: Pseudomonas aeruginosa; experiment: Antibacterial activity against Pseudomonas aeruginosa ATCC BAA-427 after 18 hrs by broth dilution method; assay type: functional; settings: ATCC BAA-427, 18 h; outline: as §8
# [29] = tested on: Staphylococcus aureus; experiment: Antibacterial activity against methicillin-resistant Staphylococcus aureus after 18 hrs by broth dilution method; assay type: functional; outline: as §8
# [30] = tested on: Escherichia coli; experiment: Antibacterial activity against Escherichia coli ATCC 10536 after 18 hrs by broth dilution method; assay type: functional; settings: ATCC 10536, 18 h; outline: as §8
# [31] = tested on: Bacillus subtilis; experiment: Antibacterial activity against Bacillus subtilis ATCC 6633 after 18 hrs by broth dilution method; assay type: functional; settings: ATCC 6633, 18 h; outline: as §8
# [32] = tested on: Staphylococcus epidermidis; experiment: Antibacterial activity against Staphylococcus epidermidis NRRL B-4268 after 18 hrs by broth dilution method; assay type: functional; settings: NRRL B-4268, 18 h; outline: as §8
# [33] = tested on: Staphylococcus aureus; experiment: Antibacterial activity against Staphylococcus aureus ATCC 9144 after 18 hrs by broth dilution method; assay type: functional; settings: ATCC 9144, 18 h; outline: as §8
# [34] = tested on: NIH3T3; experiment: Cytotoxicity against mouse 3T3 cells assessed as cell viability up to 25 uM by MTT assay; assay type: cell-based
# Outline: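 Murine 3T3 fibroblasts, grown in DMEM/IMDM with 10% FCS at 37 °C, 5% CO2, seeded at 10000 cells/well. Viability after peptide exposure measured by MTT (mitochondrial dehydrogenase) across a dose range.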
# [35] = Cytotoxicity against human RBC assessed as hemolysis at 60 uM; assay type: cell-based, Erythrocyte; settings: red blood cells (RBC), read-out: Activity
# Outline: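 hRBCs in PBS exposed to peptide. Hemoglobin release read as supernatant absorbance at 540 nm. Hemolysis % = (Asample − Ablank)/(Atriton − Ablank) × 100, with PBS blank and 0.2% Triton X-100 (final) as 100% reference.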
# [36] = tested on: RAW264.7; experiment: Antiinflammatory activity in mouse RAW264.7 cells assessed as inhibition of LPS-induced TNFalpha secretion at 1.5 to 4.5 uM after 12 hrs by ELISA; assay type: functional, cell-based; outline: as §2
# [37] = Drug uptake in human RBC assessed as membrane localization at 9 uM after 10 to 30 mins by confocal microscopic analysis; assay type: ADME; settings: erythrocyte
# Outline: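 Fresh hRBCs (3% in PBS) incubated with NBD-labeled peptide (~9.0 μM) for 10–30 min at 37 °C. Washed, fixed in 2% paraformaldehyde 10 min, and imaged by confocal microscopy at constant photomultiplier setting.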
smiles,measurement,setting,value
C[C@H](N)C(=O)O [ALANINE],inhibition,[1],10%
same,inhibition,[2],7%
same,inhibition,[3],3%
same,Activity,[4],Active
same,Activity,[5],Active
same,inhibition,[6],Active
same,Activity,[7],Active
same,Activity,[8],Active
same,Activity,[9],13%
same,Activity,[10],Active
same,Activity,[11],Not Active
same,Activity,[12],Not Active
same,Activity,[13],Active
same,Activity,[14],Active
same,Activity,[15],Active
same,Activity,[16],Active
same,Activity,[17],Non-toxic
same,Activity,[18],Active
same,Activity,[19],Non-toxic
same,Drug uptake,[20],Active
same,MIC,[21],> 25 µM
same,MIC,[22],> 25 µM
same,MIC,[23],25 µM
same,MIC,[24],25 µM
same,MIC,[25],> 25 µM
same,MIC,[26],> 25 µM
same,MIC,[27],25 µM
same,MIC,[28],6.25 µM
same,MIC,[29],> 25 µM
same,MIC,[30],4.5 µM
same,MIC,[31],20 µM
same,MIC,[32],8 µM
same,MIC,[33],6.25 µM
same,Activity,[34],Toxic
same,hemolysis at 60 µM,[35],1%
same,inhibition,[36],Active
same,Drug uptake,[37],Not Active
